Experimental data of several laboratories.
Each line is one published result; the experiments were not run side by side.
SLC6A2: Sodium-dependent noradrenaline transporter (SLC6A2, Homo sapiens, UniProt P23975)
CES2: Cocaine esterase (CES2, Homo sapiens, UniProt O00748)
Oprk1: Kappa-type opioid receptor (Oprk1, Mus musculus, UniProt P33534)
FPR1: fMet-Leu-Phe receptor (FPR1, Homo sapiens, UniProt P21462)

Structure (SMILES) | target | read-out | mode | method | notes | quantity | value
CCOC(=O)[C@@]12C[C@@H]1[C@@H](n1cnc3c(NCCCCCCc4ccccc4)nc(I)nc31)[C@H](O)[C@@H]2O | SLC6A2 | ligand displacement | – | radioligand | – | Ki | 5.4 µM
COc1cc2c(cc1OC)C(=O)/C(=C/c1ccc3ccccc3c1)C2 | CES2 | enzyme activity | inhibitor | fluorescence | with preincubation | IC50 | 10.4 µM
CCCC[C@H](NC(C)=O)C(=O)N[C@H]1CC(=O)NCCCC[C@@H](C(=O)N[C@@H](C(=O)N2CCC[C@@H]2C(N)=O)C(C)C)NC(=O)[C@H](Cc2c[nH]c3ccccc23)NC(=O)[C@H](CCCN=C(N)N)NC(=O)[C@@H](Cc2ccc3ccccc3c2)NC(=O)[C@@H]2CCCN2C1=O | Melanocortin receptor 4 (MC4R, Homo sapiens, UniProt P32245) | cAMP | agonist | – | – | EC50 | > 1 µM
CN1C(=O)C(c2c(-c3ccc(Cl)cc3)[nH]c3c2c(=O)[nH]c(=O)n3C)c2ccccc21 (centres unmarked) | WD repeat-containing protein 91 (Homo sapiens, UniProt A4D1P6) | binding | – | SPR | – | Kd | 2 µM
O=C(CCNC(=O)CNC(=O)CC(c1ccccc1)(c1ccccc1)c1ccccc1)NC[C@@H]1CCCN(Cc2ccc(F)nc2)C1 | Muscarinic acetylcholine receptor M5 (CHRM5, Homo sapiens, UniProt P08912) | ligand displacement | – | radioligand | cell membranes | IC50 | > 30 µM
CC(C)[C@H](CN1CCc2ccccc2C1)NC(=O)c1ccc([N+](=O)[O-])s1 | Oprk1 | ligand displacement | – | radioligand | – | Ki | 9.3 µM
COc1cc2c(cc1OC)C(=O)/C(=C/c1ccccc1N1CCCC1)C2 | CES2 | enzyme activity | inhibitor | fluorescence | with preincubation | IC50 | 0.72 µM
OC[C@@]12C[C@@H]1[C@@H](n1cnc3c(NCCCCCCc4ccccc4)nc(I)nc31)[C@H](O)[C@@H]2O | SLC6A2 | ligand displacement | – | radioligand | – | Ki | 1.4 µM
O=c1cc(-c2ccc(O)cc2)oc2cc(O)cc(O)c12 | NACHT, LRR and PYD domains-containing protein 3 (NLRP3, Homo sapiens, UniProt Q96P20) | binding | – | SPR | – | Kd | 18.7 µM
Cc1cccc(-c2nnc(N[C@@H](Cc3ccc(C#N)cc3)C(=O)N3CCc4ccccc43)o2)c1 | FPR1 | calcium signal | agonist | – | – | EC50 | 19.4 µM
O=c1c(O[C@@H]2O[C@H](CO)[C@H](O)[C@H](O)[C@H]2O)c(-c2ccc(O)c(O)c2)oc2cc(O)cc(O)c12 | srtA (Staphylococcus aureus, UniProt Q2FV99) | binding | – | SPR | – | Kd | 19.5 µM
CCOC(=O)[C@@]12C[C@@H]1[C@@H](n1cnc3c(NCCCCCCc4ccccc4)nc(C#Cc4ccc(Cl)s4)nc31)[C@H](O)[C@@H]2O | SLC6A2 | ligand displacement | – | radioligand | – | Ki | 5.4 µM
O=C(c1ccc(OCCN2CCCCC2)cc1)c1c(-c2ccc(O)cc2)sc2cc(O)ccc12 | CES2 | enzyme activity | inhibitor | fluorescence | with preincubation | IC50 | > 100 µM
CCOC(=O)[C@@]12C[C@@H]1[C@@H](n1cnc3c(Nc4ccccc4)nc(C#Cc4ccc(Cl)s4)nc31)[C@H](O)[C@@H]2O | SLC6A2 | ligand displacement | – | radioligand | – | Ki | 2.3 µM
CC(=O)[C@H]1CC[C@H]2[C@@H]3CC=C4C[C@@H](O)CC[C@]4(C)[C@H]3CC[C@]12C | CES2 | enzyme activity | inhibitor | fluorescence | with preincubation | IC50 | > 100 µM
CC(C)[C@H](CN1CCc2ccccc2C1)NC(=O)c1c(Cl)cncc1Cl | Oprk1 | ligand displacement | – | radioligand | – | Ki | 12.5 µM
COc1cc2c(cc1OC)C(=O)/C(=C/c1cccc3ccccc13)C2 | CES2 | enzyme activity | inhibitor | fluorescence | with preincubation | IC50 | 15.3 µM
CNc1nc(C#Cc2ccc(Cl)s2)nc2c1ncn2[C@H]1[C@H](O)[C@H](O)[C@]2(C(=O)OC)C[C@H]12 | SLC6A2 | ligand displacement | – | radioligand | – | EC50 | 0.75 µM
COc1cc2c(cc1OC)C(=O)/C(=C/c1ccc(C)c(C)c1)C2 | CES2 | enzyme activity | inhibitor | fluorescence | with preincubation | IC50 | > 100 µM
N#Cc1ccc(C[C@H](Nc2nnc(-c3cccc(F)c3)o2)C(=O)N2CCc3ccccc32)cc1 | FPR1 | calcium signal | agonist | – | – | EC50 | 30.2 µM
